# Screening results from PubChem BioAssay.
# Sampled rows, rich in hits. Any-hit rate of the full collection: about 4.9%.
# APP 5'UTR act – APP 5'UTR luciferase reporter activation; SH-SY5Y APP 5'UTR luciferase reporter, luminescence; zero percent = DMSO vehicle wells; activation, % at 2 µM; 1% of 190,000 active; AID 1276;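 active means activation above a set limit, based on mean plus 3 SD of controls, cut at about 140% in these data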
# STAT1 act – activators of IFN-gamma induced STAT1 signaling; NIH 3T3 STAT1-luciferase reporter, luminescence; 100% = IFN-gamma alone, no compound; activation (% of control), % at 5.5 µM; 2.6% of 200,000 active;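 active means activation above the screen-wide mean activation plus 3 SD, cut at about 130% in these data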
# STAT1 blocker – STAT1 signaling inhibition. NIH 3T3 STAT1-luciferase reporter, IFN-gamma, luminescence. inhibition, % at 5.5 µM. 0.35% of 200,000 active. AID 920;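 active means inhibition above a set limit, the mean inhibition across all tested compounds plus 3 SD, cut at about 34% in these data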
# STAT3 inh-1 – inhibitors of IL-6 induced STAT3 signaling; 0.89% of 190,000 active; U3A cells, IL-6 STAT3-luciferase reporter, luminescence; host cell line lacks STAT1; inhibition, % at 5.5 µM;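 active means inhibition above the mean inhibition across all screened compounds plus 3 SD, cut at about 44% in these data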
# STAT3 activator – STAT3 signaling activation. U3A cells, IL-6 STAT3-luciferase reporter, luminescence; 100% = signal with IL-6 EC80 alone. activation (% of control), % at 5.6 µM. 0.91% of 190,000 active. AID 871;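 active means activation above the screen-wide mean of compound activation plus 3 SD, cut at about 130% in these data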
#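 Test system: Human STAT1-deficient U3A cells with stable STAT3-luciferase reporter | Also added: Interleukin-6, 33 ng/mL | Timing: Compound pre-incubation 1 h before IL-6, then 6 h stimulation at 37 °C | Technique: Luciferase reporter luminescence | Read-out: Percent of IL-6-only median luminescence | Benchmarks: IL-6-only wells as 100% reference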
# NF-kB expr up – NF-kB expression increase, human neuronal cells; NF-kB reporter expression; hits give high values; fold change at 12.5 µM; 1.6% of 190,000 active; in the data active means fold change above about 3.3
# STAT3 inh-2 – STAT3 inhibition, confirmation assay; 45% of 1,200 active; U3A cells, IL-6 STAT3 luciferase reporter, luminescence; cell line lacks STAT1; shares compounds with STAT3 inh-1; AID 1265; inhibition, % at 5.7 µM;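 active means inhibition above the hit cutoff computed for the primary STAT3 screen, cut at about 44% in these data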
# NFkB inh STAT3ct – NF-kappaB inhibition in STAT3 inhibitor counter-screen; shares compounds with STAT3 inh-1; HEK293T NF-kB luciferase reporter, TNF-alpha induced; inhibition, % at 5.7 µM; 36% of 1,200 active; AID 1308;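 active means inhibition above the mean of solvent-only control wells plus 3 SD, cutoff set per campaign, cut at about 13% in these data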
# STAT1 inh STAT3c – STAT1 inhibition in STAT3 inhibitor counter-screen. shares compounds with STAT3 inh-1. NIH 3T3 STAT1-luciferase reporter, IFN-gamma induced, luminescence. inhibition, % at 5.7 µM. 27% of 1,200 active. AID 1317;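 active means inhibition above the mean plus 3 SD of solvent-only control wells, limit set per screening run, cut at about 16% in these data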
# A number is an active result; n = inactive; x = not tested or not shown.
SMILES,APP 5'UTR act,STAT1 act,STAT1 blocker,STAT3 inh-1,STAT3 activator,NF-kB expr up,STAT3 inh-2,NFkB inh STAT3ct,STAT1 inh STAT3c
CCC(C)(C)NC(=O)C(c1ccc(F)cc1)N(Cc1ccccc1)C(=O)c1cnccn1 (stereo not drawn),n,n,n,n,n,n,x,x,x
CCNC(=S)N1CCN(C(=O)C(Cc2ccccc2)NC(C)=O)CC1 (stereo not drawn),n,n,n,n,n,n,x,x,x
CCOCCCNS(=O)(=O)c1ccc(-n2cnnn2)c(OC)c1,n,n,n,n,n,n,x,x,x
CCCSc1nsc(NC(=O)c2cccnc2OCC)n1,n,n,n,n,n,n,x,x,x
Cc1sc2ncnc(NCc3cccs3)c2c1C,n,n,n,48,n,n,n,n,n
NC(=O)CSc1cn(Cc2ccccc2)c2ccccc12,n,n,n,n,n,n,x,x,x
O=C(Nc1ccc(-c2nc3ccccc3[nH]2)cc1)C1CCCO1 (stereo not drawn),180,n,n,68,n,4.6,n,n,n
O=C(COc1ccccc1[N+](=O)[O-])Nc1ccc(N2CCN(C(=O)c3cccs3)CC2)cc1,n,n,n,n,n,n,x,x,x
Cc1ccc(NC(=O)N2CCc3ccccc32)cc1,170,n,n,56,n,8.1,n,n,n
O=C(NCC1OCCc2ccccc21)c1ccc(NC(=O)c2ccccc2Cl)cc1 (stereo not drawn),n,n,n,n,n,n,x,x,x
O=C(Nc1nonc1NC(=O)c1cccs1)c1cccs1,n,n,n,43.6,n,n,46.9,13.3,n
CCOCCCNC(=S)Nc1ccc(S(N)(=O)=O)cc1,n,n,n,n,n,n,x,x,x
Cn1c(=NC(=O)C2CCCCC2)sc2cc([N+](=O)[O-])ccc21,n,n,n,n,n,n,x,x,x
C=CCc1cc(/C=C2/NC(=O)N(CC)C2=O)cc(OCC)c1OCc1ccc(C(=O)O)cc1,n,n,n,n,n,n,x,x,x
Nc1cc(=O)[nH]c(SCC(=O)Nc2ccccc2Sc2ccccc2)n1,n,n,n,n,n,n,x,x,x
O=C(NO)c1ccccc1O,n,n,n,n,n,n,x,x,x
Cc1ccc(NC(=O)COC(=O)[C@H](C)N2C(=O)C3CC=CCC3C2=O)cc1S(=O)(=O)N(C)C (stereo partly drawn),n,n,n,n,n,n,x,x,x
CCOc1ccc(-n2c(-c3ccc(Br)cc3)c[n+]3c2CCCCC3)cc1,n,n,n,60,n,n,n,n,23
CCC(=O)c1ccc(OCC(O)Cn2c(C)nc3ccccc32)cc1 (stereo not drawn),n,n,n,64,n,n,53,14,20
O=C(CSc1nc(-c2ccco2)cc(C(F)(F)F)n1)Nc1ccc(C(=O)N2CCCCC2)cc1,n,n,n,50.4,n,n,46.5,14.8,17.7
O=C(NCCCn1ccnc1)C(=O)NCC1OCCCN1S(=O)(=O)c1ccccc1 (stereo not drawn),n,n,n,n,n,n,x,x,x
COc1ccc(C(=O)Nc2ccc(S(=O)(=O)N3CCc4ccccc43)cc2)cc1,n,n,n,51,n,n,n,13,n
O=C(Nc1ccc(NC(=O)c2ccco2)nc1)c1ccco1,164.2,n,n,53.5,n,4.03,n,n,n
COc1cccc(OC)c1C(=O)NNC(=O)c1cccc(COc2ccc3c(c2)CCC3)c1,n,n,n,53,n,n,n,23,21
O=C(COc1ccc2ccccc2c1)Nc1nccs1,190,n,n,78,n,6.5,n,n,n
SMILES,APP 5'UTR act,STAT1 act,STAT1 blocker,STAT3 inh-1,STAT3 activator,NF-kB expr up,STAT3 inh-2,NFkB inh STAT3ct,STAT1 inh STAT3c
CN=c1scc(-c2ccccc2Br)n1/N=C/c1ccc[nH]1,174,n,n,58,n,n,n,n,n
COC(=O)C1Cc2ccccc2CN1C(=O)CCl (stereo not drawn),n,n,n,n,n,n,x,x,x
O=C(NCCOc1ccc(Cl)cc1)c1ccc2ccccc2n1,n,n,n,n,n,n,x,x,x
CCOC(=O)c1ccc(NC(=O)c2ccc(C)c(S(=O)(=O)N3CCOCC3)c2)cc1,n,n,n,72,n,n,69,22,n
CCCc1cc(=O)n2[nH]c(C(F)(F)F)nc2n1,n,n,n,n,n,n,x,x,x
O=C1c2ccccc2C(=O)C1c1ccc2ccccc2n1,n,n,n,49,n,n,n,42,n
Cc1ccc2ncccc2c1NS(=O)(=O)c1ccccc1,n,n,n,n,n,n,x,x,x
COc1cccc(-c2nc(N3CCC(C)CC3)c3ccccc3n2)c1O,n,n,n,n,n,n,x,x,x
COc1ccc(C(=O)CSc2nnc3ccccn23)cc1OC,n,n,n,n,n,n,x,x,x
O=C(CSc1nc2ccccc2s1)Nc1ccc(N2CCOCC2)c(Cl)c1,n,n,n,n,n,n,x,x,x
Cc1cc(C)nc(SCC(=O)Nc2ccc(N3CCOCC3)c(Cl)c2)n1,n,n,n,45,n,n,51,n,24
O=C(c1ccc(Cl)cc1)N1CCCCC(Sc2nnc(-c3ccc4c(c3)OCO4)o2)C1=O (stereo not drawn),n,n,n,98,n,n,85,70,40
C/C(=N/NC(=O)c1cc(C(C)C)[nH]n1)c1cccs1,n,n,n,51,n,3.4,n,n,n
CCOc1cc(C(=S)N2CCOCC2)ccc1OS(=O)(=O)c1ccc(NC(C)=O)cc1,n,n,n,58.5,n,n,45.2,n,n
COc1cccc(N(CC(=O)Nc2ccc3c(c2)OCO3)S(=O)(=O)c2ccccc2)c1,n,n,n,n,n,n,x,x,x
O=C(CSc1nnc(-c2ccncc2)o1)Nc1ccccc1Cl,n,n,n,n,n,n,x,x,x
CC1=CC=CC2=NC(=O)CC(C)(C(=O)O)N12 (stereo not drawn),n,n,n,n,n,n,x,x,x
Cc1nn(C)c(C(=O)NCc2ccc(Cl)cc2)c1Cl,n,n,n,55.9,n,n,64.8,13.6,20.4
O=C(N=Nc1c(O)[nH]c2ccccc12)c1ccc2c(c1)OCO2,n,n,n,62,n,n,n,n,n
CCOC(=O)c1sc2nc(C)cc(-c3ccccc3)c2c1N,n,n,n,n,n,n,x,x,x
Cc1cccc(/C=N\NC(=O)c2ccccc2-n2cccc2)c1,n,n,n,n,n,n,x,x,x
COc1cc(C(=O)N2CCN(c3ncnc4sc(C)c(C)c34)CC2)cc(OC)c1OC,n,n,37,52,n,n,45,17,31
Cc1ccc(C(=O)/C=C2\NCC(C)NC2=O)cc1 (stereo not drawn),n,n,n,65,n,n,n,n,n
O=C(Nc1ncc2c(n1)-c1ccccc1CC2)C1CC1,n,n,n,45,n,n,n,n,n
O=C(CNC(=O)c1cccs1)OCC(=O)c1ccc([N+](=O)[O-])cc1,n,n,n,n,n,n,x,x,x
